In the library only some 2.4% were active in any assay of this set; here they are far more common.
Apaf1 inhib: blocks human Apaf-1 apoptosome activity; inhibition, % at 20 µM; 330,000 tested, 0.71% active; reconstituted apoptosome caspase-3 activity, DEVD-Rh110 fluorescence; active = inhibition of at least 40% at 20 µM;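 also: plate controls were DMSO wells for no effect and DEVD-CHO caspase inhibitor wells for full effect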
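System – cell-free apoptosome with Apaf-1, procaspase-3 and caspase-9 · Buffer or medium – pH 7.5 Hepes buffer with CHAPS, BSA, DTT · Also added – cytochrome c with DEVD-Rh110 · Times – 30 min compound preincubation, 50 min activation, room temperature · Technique – Rh110 fluorescence intensity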
TMEM16A act: mouse TMEM16A channel activation, primary screen; HEK293 TMEM16A/YFP-H148Q/I152L, iodide quench fluorescence; hits give low values; B-score at 10 µM; 340,000 tested, 0.3% active; AID 623877;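 active = fluorescence-ratio B-score plate-corrected deviation score at least 3 library SD below zero, with starting fluorescence score within 5 deviations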;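 also: channel opened by trigger with iodide after compound preincubation; score built on the fluorescence ratio of max minus min over baseline; more negative score means more quench and so TMEM16A activation or potentiation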
UBC13 polyUb: human UBC13 polyubiquitination inhibition; P61088; UBC13 polyubiquitin chain formation, TR-FRET; inhibition, % at 20 µM; 330,000 tested, 0.47% active; AID 485273; in the data active = inhibition above about 45%, passing the limit was not always enough
TMEM16A inh: blocks the mouse calcium-activated chloride channel TMEM16A | Q8BHY3 | HEK293 TMEM16A/YFP iodide influx fluorescence, ionomycin | normalized B-score (activity score, 25-100; higher = stronger inhibition) at 10 µM | 310,000 tested, 1.2% active | AID 588511;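 active = ratio plate-corrected score three or more library SD toward inhibition, starting fluorescence score within five deviations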;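 also: score derived from kinetic fluorescence span divided by baseline fluorescence per well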
DNA FID counter: fluorescent intercalator displacement, NS3 helicase counter-screen; DNA fluorescent intercalator displacement, fluorescence; AID 1845; 290,000 tested, 0.17% active; inhibition, % at 7.9 µM; in the data active = inhibition above about 37%;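 also: 0% = vehicle and 100% = reference compound; higher means more ethidium bromide displaced from hairpin DNA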
TMEM16A reconf: re-confirmation of mouse TMEM16A chloride channel inhibitors. HEK293 TMEM16A/YFP-H148Q, iodide quench fluorescence; ionomycin added to raise cell calcium. AID 652189. 2,300 tested, 39% active. inhibition, % at 10 µM. shares compounds with TMEM16A inh;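 active = mean duplicate percent inhibition, scaled so buffer wells are 0 and the reference blocker 100, over three buffer SD above buffer mean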
TMEM16A Ca cntr: counter-screen for TMEM16A inhibitors: effect on calcium mobilization | shares compounds with TMEM16A inh | TMEM16A/YFP HEK293, Fluo4 calcium mobilization | calcium response (% of ionomycin), % at 10 µM | 2,300 tested, 2% active | AID 652231;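 active = duplicate-averaged calcium signal over 20% of the ionomycin maximum, relative to buffer baseline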;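 also: each well's signal is peak minus trough fluorescence divided by its pre-addition baseline; 0% = buffer wells and 100% = ionomycin wells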
YFP-HEK293 quench: counter-screen for TMEM16A inhibitors: effect in parental YFP-HEK293 cells; shares compounds with TMEM16A inh; iodide YFP quench, ionomycin; YFP ratio F(max-min)/F0 at 10 µM; 2,300 tested, under 10 active; AID 652233;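 active = yellow fluorescent protein signal ratio exceeding the buffer control mean by over 5 SD of those controls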;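 also: ratio is mean of duplicate wells from kinetic YFP trace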
ClC-1 inh: selectivity of TMEM16A inhibitors: inhibition of rat ClC-1 chloride channel; shares compounds with TMEM16A inh; CHO ClC-1-YFP, iodide influx fluorescence quench; iodide control reads 0, buffer control 100; ratio percent, % at 10 µM; 2,300 tested, under 10 active; AID 652236;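 active = duplicate-mean ratio percent above the mean of iodide-only control wells, which defines zero, plus 5 of their SD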;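 also: higher percent means stronger block of ClC-1 iodide influx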
Target sequence (P35524 whole entry, looked up): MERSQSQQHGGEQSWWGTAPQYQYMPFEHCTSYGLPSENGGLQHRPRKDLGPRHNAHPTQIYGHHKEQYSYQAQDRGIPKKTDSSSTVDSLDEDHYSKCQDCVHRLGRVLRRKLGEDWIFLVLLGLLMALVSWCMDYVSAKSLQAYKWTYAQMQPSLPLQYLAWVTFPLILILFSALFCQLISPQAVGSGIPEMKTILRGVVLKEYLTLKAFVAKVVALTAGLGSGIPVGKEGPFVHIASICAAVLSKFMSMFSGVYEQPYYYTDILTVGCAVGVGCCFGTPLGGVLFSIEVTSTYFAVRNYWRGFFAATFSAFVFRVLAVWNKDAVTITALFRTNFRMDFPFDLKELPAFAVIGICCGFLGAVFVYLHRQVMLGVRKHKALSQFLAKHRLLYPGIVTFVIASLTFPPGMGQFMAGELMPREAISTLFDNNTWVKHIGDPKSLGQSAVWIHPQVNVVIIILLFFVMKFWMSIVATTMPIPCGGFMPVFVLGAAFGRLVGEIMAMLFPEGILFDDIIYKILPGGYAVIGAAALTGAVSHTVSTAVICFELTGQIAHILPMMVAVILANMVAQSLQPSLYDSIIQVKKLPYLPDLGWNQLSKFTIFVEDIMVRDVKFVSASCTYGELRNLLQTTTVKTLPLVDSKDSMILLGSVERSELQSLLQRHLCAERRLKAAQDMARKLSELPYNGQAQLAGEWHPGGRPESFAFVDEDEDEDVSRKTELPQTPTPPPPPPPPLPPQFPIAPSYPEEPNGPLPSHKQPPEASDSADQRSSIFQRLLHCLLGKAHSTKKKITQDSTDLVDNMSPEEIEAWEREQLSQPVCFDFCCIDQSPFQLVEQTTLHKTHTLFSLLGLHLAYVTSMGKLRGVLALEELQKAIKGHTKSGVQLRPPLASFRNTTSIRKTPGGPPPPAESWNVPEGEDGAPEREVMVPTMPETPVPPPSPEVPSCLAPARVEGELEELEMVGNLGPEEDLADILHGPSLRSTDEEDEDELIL
* = called active by the depositor.

What do the screens show for `CCCCc1ccc(N/C(N)=N/c2nc(C)cc(C)n2)cc1`?
Apaf1 inhib: -9; TMEM16A act: -5.6*; UBC13 polyUb: 10; TMEM16A inh: 100*; DNA FID counter: 16; TMEM16A reconf: 62%*; TMEM16A Ca cntr: 43%*; YFP-HEK293 quench: -1; ClC-1 inh: -20

What do the screens show for `COc1cc(NS(=O)(=O)c2ccc(OC)c(C)c2C)c(OC)cc1Cl`?
Apaf1 inhib: 11; TMEM16A act: inactive; UBC13 polyUb: 5; TMEM16A inh: 25*; DNA FID counter: -18; TMEM16A reconf: 54%*; TMEM16A Ca cntr: inactive; YFP-HEK293 quench: -0.72; ClC-1 inh: -4

Results for CCN(CC)S(=O)(=O)c1cccc(NC(=O)CNc2cccc(S(=O)(=O)N3CCOCC3)c2)c1 ?
Apaf1 inhib: -1; TMEM16A act: inactive; UBC13 polyUb: 0; TMEM16A inh: inactive

How did Cn1c(=O)c2c(nc(NCCCO)n2C/C=C/c2ccccc2)n(C)c1=O do in these assays?
Apaf1 inhib: -9; TMEM16A act: inactive; UBC13 polyUb: 9; TMEM16A inh: 100*; DNA FID counter: -10; TMEM16A reconf: inactive; TMEM16A Ca cntr: inactive; YFP-HEK293 quench: -1.1; ClC-1 inh: -6

How did O=C(Nc1cccc(C(=O)N2CCN(c3cccc(Cl)c3)CC2)c1)c1ccccc1 do in these assays?
Apaf1 inhib: 15; TMEM16A act: inactive; UBC13 polyUb: 2; TMEM16A inh: inactive; DNA FID counter: -32

How did O=C(c1ccc(-c2ccccc2)cc1)c1ccccc1C(=O)N1CCOCC1 do in these assays?
Apaf1 inhib: -17; TMEM16A act: inactive; UBC13 polyUb: 2; TMEM16A inh: 100*; DNA FID counter: -33; TMEM16A reconf: inactive; TMEM16A Ca cntr: inactive; YFP-HEK293 quench: -1.2; ClC-1 inh: -10

What do the screens show for `COc1ccc(-n2nc(C(=O)NCC(=O)NCCc3ccc(OC)c(OC)c3)c3ccccc3c2=O)cc1Cl`?
Apaf1 inhib: 20; TMEM16A act: inactive; UBC13 polyUb: -5; TMEM16A inh: 25*; DNA FID counter: -34; TMEM16A reconf: inactive; TMEM16A Ca cntr: inactive; YFP-HEK293 quench: -1.3; ClC-1 inh: -4

Results for C#CCOCCOCCOCCNc1nc(N2CCOCC2)nc(N2CCN(C(=O)CCCCCCCCCCNC(=O)[C@@H](CCSC)n3cc(CCO)nn3)CC2)n1 ?
Apaf1 inhib: 8; TMEM16A act: inactive; UBC13 polyUb: 1; TMEM16A inh: inactive

Results for Cc1ccc(-n2ncc(C(=O)Nc3cc(Cl)ccc3Cl)c2C2CCNCC2)cc1 ?
Apaf1 inhib: 3; TMEM16A act: inactive; UBC13 polyUb: 8; TMEM16A inh: inactive; DNA FID counter: 17

What do the screens show for `Cc1ccc(C(c2nnnn2C2CCCCC2)N(C)C2CCCCC2)cc1` (stereo not drawn)?
Apaf1 inhib: 7; TMEM16A act: inactive; UBC13 polyUb: -4; TMEM16A inh: 25*; DNA FID counter: -3; TMEM16A reconf: inactive; TMEM16A Ca cntr: inactive; YFP-HEK293 quench: -1.1; ClC-1 inh: -8

Results for COc1ccc(NC(=O)c2ccc(S(=O)(=O)N3CCOCC3)o2)cc1 ?
Apaf1 inhib: -16; TMEM16A act: inactive; UBC13 polyUb: 0; TMEM16A inh: inactive; DNA FID counter: -3

How did O=S(=O)(NCCSCc1c(Cl)cccc1Cl)c1ccc2c(c1)OCCO2 do in these assays?
Apaf1 inhib: 29; TMEM16A act: inactive; UBC13 polyUb: -14; TMEM16A inh: 25*; DNA FID counter: -11; TMEM16A reconf: inactive; TMEM16A Ca cntr: inactive; YFP-HEK293 quench: -1.1; ClC-1 inh: -10

Results for Cc1ccc(C2CC(=O)c3cnc(N4CCN(c5ccccc5)CC4)nc3C2)cc1 (stereo not drawn) ?
Apaf1 inhib: 13; TMEM16A act: inactive; UBC13 polyUb: inconclusive; TMEM16A inh: inactive; DNA FID counter: -24

Results for CC(C)(C)n1ncc2c(=O)n(CC(=O)NC3CCCCC3)cnc21 ?
Apaf1 inhib: 6; TMEM16A act: inactive; UBC13 polyUb: 1; TMEM16A inh: inactive; DNA FID counter: -9

How did Cc1cc(C)n(-c2nc(N(c3ccccc3)c3ccccc3)nc(-n3nc(C)cc3C)n2)n1 do in these assays?
Apaf1 inhib: 32; TMEM16A act: inactive; UBC13 polyUb: 31; TMEM16A inh: 100*; DNA FID counter: -10; TMEM16A reconf: 26%*; TMEM16A Ca cntr: inactive; YFP-HEK293 quench: -0.99; ClC-1 inh: -19

What do the screens show for `Cc1ccc(-c2nnc(N3CCN(c4ccccn4)CC3)c3ccccc23)cc1`?
Apaf1 inhib: 24; TMEM16A act: inactive; UBC13 polyUb: 4; TMEM16A inh: 25*; DNA FID counter: -13; TMEM16A reconf: 28%*; TMEM16A Ca cntr: inactive; YFP-HEK293 quench: -0.99; ClC-1 inh: -17

Results for COc1ccc(S(=O)(=O)N2CCN=C2SCc2cccc(C)c2)cc1 ?
Apaf1 inhib: 13; TMEM16A act: inactive; UBC13 polyUb: 0; TMEM16A inh: 25*; DNA FID counter: -18; TMEM16A reconf: inactive; TMEM16A Ca cntr: inactive; YFP-HEK293 quench: -1.2; ClC-1 inh: -8

How did Cc1cc(Cl)ccc1OCC(=O)Nc1ccccc1N1CCOCC1 do in these assays?
Apaf1 inhib: 25; TMEM16A act: inactive; UBC13 polyUb: 12; TMEM16A inh: 100*; DNA FID counter: -6; TMEM16A reconf: 22%*; TMEM16A Ca cntr: inactive; YFP-HEK293 quench: -0.99; ClC-1 inh: -15

What do the screens show for `CCOc1ccc(C(C(=O)NC(C)(C)C)N(CCOC)C(=O)CCC(=O)Nc2ccccn2)cc1` (stereo not drawn)?
Apaf1 inhib: 4; TMEM16A act: inactive; UBC13 polyUb: 3; TMEM16A inh: inactive; DNA FID counter: -34

How did Cc1cc(C)c(C)c(S(=O)(=O)N2CCN(C(=O)CNC(=O)c3ccco3)CC2)c1C do in these assays?
Apaf1 inhib: 13; TMEM16A act: inactive; UBC13 polyUb: 8

Compound activity as filed in PubChem.
